Calls of active or inactive are those of the source. No cut-off for these calls is given here.
Legend:
[1] = system: Plasmodium falciparum; experiment: Antiplasmodial activity against the multidrug-resistant Plasmodium falciparum […] infected in human red blood cells assessed as reduction in parasite growth after 48 hrs by Hoechst 33342 staining based flow cytometric analysis; format: functional, organism-based
Method in brief: (§1)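 Ring-stage cultures (>80% rings) at 1% parasitaemia in A+ human erythrocytes, 2% haematocrit. Medium RPMI 1640 with 10% A+ serum, 37°C, 5% CO2/5% O2. Compounds in DMSO at 1.56–100 µg/mL final, DMSO ≤1%. After 48 h, cells stained with Hoechst 33342 and 1×10^4 counted by flow cytometry. IC50 from logistic dose-response regression; three independent experiments in triplicate.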

[2] = Selectivity index, ratio of CC50 for human HepG2 cells to IC50 for multidrug-resistant Plasmodium falciparum […]; format: toxicity; conditions: read-out: Ratio CC50/IC50
Method in brief: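 Selectivity index = HepG2 CC50 / FCR-3 IC50. CC50 from MTT assay after 48 h exposure, A550. IC50 from 48 h Hoechst 33342 flow-cytometry assay.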

[3] = Cytotoxicity against human HepG2 cells assessed as reduction in cell viability after 48 hrs by MTT assay; format: cell-based
Method in brief: (§2)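 Cells seeded at 2 × 10^5 per well and allowed 24 h at 37°C, 5% CO2 to form a monolayer. Dilutions added in triplicate and incubated 48 h. MTT (2 mg/mL) then added for 4 h, followed by DMSO for 20 min at room temperature. Absorbance read at 550 nm; DMSO diluent and untreated cells served as negative controls. CC50 derived from the curve.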

[4] = system: Plasmodium falciparum; experiment: Antiplasmodial activity against chloroquine-sensitive Plasmodium falciparum 3D7 infected in human red blood cells assessed as reduction in parasite growth after 48 hrs by Hoechst 33342 staining based flow cytometric analysis; format: functional, organism-based; conditions: 3D7, 48 h; method in brief: as §1
[5] = system: Plasmodium yoelii; experiment: Antiplasmodial activity against GFP-harboring Plasmodium yoelii sporozoites infected in human HepG2 cells expressing CD81 assessed as reduction in parasite growth at 10 ug/ml treated every 24 hrs by DAPI staining-based fluorescence microscopic analysis; format: functional, organism-based
Method in brief: (§3)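 Collagen-coated wells seeded with HepG2 (P. berghei), HepG2-CD81 (P. yoelii) or primary human hepatocytes (P. falciparum). Sporozoites added: 5×10^3 to 1×10^4 per well to the cell lines, 2.5×10^4 per well to hepatocytes. Compounds given at infection: top 10 µg/mL plus seven serial dilutions, renewed at 3 h and then every 24 h. Cultures grown 40 h (cell lines) or 8 days (hepatocytes) at 37°C. Methanol-fixed, HSP70 immunolabelled, DAPI counterstained. IC50 from logistic regression; triplicate.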

[6] = system: Plasmodium falciparum; experiment: Antiplasmodial activity against GFP-harboring Plasmodium falciparum sporozoites infected in human primary hepatocytes assessed as reduction in parasite growth at 10 ug/ml treated every 24 hrs by DAPI staining-based fluorescence microscopic analysis; format: functional, organism-based; method in brief: as §3
[7] = system: Plasmodium berghei; experiment: Antiplasmodial activity against GFP-harboring Plasmodium berghei sporozoites infected in human HepG2 cells assessed as reduction in parasite growth at 10 ug/ml treated every 24 hrs by DAPI staining-based fluorescence microscopic analysis; format: functional, organism-based; method in brief: as §3
[8] = Cytotoxicity against human primary hepatocytes assessed as reduction in cell viability after 48 hrs by MTT assay; format: cell-based, Hepatocyte; method in brief: as §2
[9] = Selectivity index, ratio of CC50 for human HepG2 cells to IC50 for GFP-expressing Plasmodium berghei sporozoites; format: toxicity; conditions: read-out: Ratio CC50/IC50
Method in brief: (§4)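 Selectivity index = CC50 (matching cell) / IC50 (matching parasite). Cell–parasite pairs: HepG2-CD81 with P. yoelii, HepG2 with P. berghei, human hepatocytes with P. falciparum.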

[10] = Selectivity index, ratio of CC50 for human primary hepatocytes to IC50 for GFP-expressing Plasmodium falciparum sporozoites; format: toxicity; conditions: read-out: Ratio CC50/IC50; method in brief: as §4
[11] = system: Plasmodium berghei; experiment: Antiplasmodial activity against GFP-harboring Plasmodium berghei sporozoites infected in human HepG2 cells assessed as reduction in parasite growth treated every 24 hrs by DAPI staining-based fluorescence microscopic analysis; format: functional, organism-based; conditions: HepG2, 24 h; method in brief: as §3
[12] = system: Plasmodium falciparum; experiment: Antiplasmodial activity against GFP-harboring Plasmodium falciparum sporozoites infected in human primary hepatocytes assessed as reduction in parasite growth treated every 24 hrs by DAPI staining-based fluorescence microscopic analysis; format: functional, organism-based; method in brief: as §3
[13] = system: Plasmodium yoelii; experiment: Antiplasmodial activity against Plasmodium yoelii 17XNL sporozoites infected in BALB/c mouse assessed as parasite burden at 100 mg/kg, po measured at day 4 by […] (reference value: 0.06%); format: functional
Method in brief: (§5)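 BALB/c mice (6-8 weeks, 20-23 g), n=4 per hybrid group and n=5 per control. Dosed orally at 100 mg/kg (100 µL) on days -1, 0, +1 and +2. Vehicle was DMSO 100%; primaquine diphosphate given at 30 mg/kg daily. On day 0, 5 x 10^3 cryopreserved P. yoelii 17XNL sporozoites injected i.v. Parasitaemia read by Giemsa smear and SYBR Green flow cytometry. Groups compared by Kruskal-Wallis test.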

[14] = Cytotoxicity against human HepG2 cells expressing CD81 assessed as reduction in cell viability after 48 hrs by MTT assay; format: cell-based; method in brief: as §2
[15] = system: Plasmodium yoelii; experiment: Antiplasmodial activity against GFP-harboring Plasmodium yoelii sporozoites infected in human HepG2 cells expressing CD81 assessed as reduction in parasite growth treated every 24 hrs by DAPI staining-based fluorescence microscopic analysis; format: functional, organism-based; conditions: HepG2, 24 h; method in brief: as §3
[16] = Selectivity index, ratio of CC50 for human HepG2 cells expressing CD81 to IC50 for GFP-expressing Plasmodium yoelii sporozoites; format: toxicity; conditions: read-out: Ratio CC50/IC50; method in brief: as §4
[17] = system: Mus musculus; experiment: Acute toxicity in BALB/c mouse assessed as necrosis of liver at 500 mg/kg, po administered as single dose measured at day 14 by haematoxylin and eosin staining based microscopic analysis; format: organism-based; conditions: in vivo
Method in brief: (§6)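 Female BALB/c mice, groups of three, single oral dose; vehicle DMSO 100% for controls. Mice euthanised with CO2 on day 14, or earlier if suffering. Gross necropsy performed. Spleen, liver and kidney fixed in formaldehyde 37%, stained with haematoxylin and eosin and examined by light microscopy.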

[18] = system: Plasmodium yoelii; experiment: Antiplasmodial activity against Plasmodium yoelii 17XNL sporozoites infected in BALB/c mouse assessed as parasite reduction at 100 mg/kg, po measured at day 1 to day 4 by […]; format: functional, organism-based; method in brief: as §5
[19] = system: Mus musculus; experiment: Acute toxicity in BALB/c mouse assessed as necrosis of kidney at 500 mg/kg, po administered as single dose measured at day 14 by haematoxylin and eosin staining based microscopic analysis; format: organism-based; conditions: in vivo; method in brief: as §6
[20] = system: Plasmodium yoelii; experiment: Antiplasmodial activity against Plasmodium yoelii 17XNL sporozoites infected in BALB/c mouse assessed as pre-patent time period of parasitaemia at 100 mg/kg, po measured at day 4 by […]; format: functional; method in brief: as §5
[21] = system: Plasmodium yoelii; experiment: Antiplasmodial activity against Plasmodium yoelii 17XNL sporozoites infected in BALB/c mouse assessed as decrease in parasitaemia in blood at 100 mg/kg, po measured at day 4 by […] relative to control; format: functional; design: scale not given: the % may be the effect or the level left; method in brief: as §5
[22] = system: Mus musculus; experiment: Acute toxicity in BALB/c mouse assessed as ulcerated congestion in stomach at 500 mg/kg, po administered as single dose measured at day 14 by […]; format: organism-based; conditions: in vivo; method in brief: as §6
[23] = system: Plasmodium berghei; experiment: (§7) Antiplasmodial activity against GFP-expressing gametocytes of Plasmodium berghei sporozoites in Anopheles stephensi mosquitoes feeded on blood from infected Swiss mouse assessed as reduction in number of oocysts in mosquito midgut at 100 mg/kg, ip pretreated for 1.5 hrs followed by blood feeding of mosquito and measured at 8 days post mosquitoes infection by fluorescence microscopic method relative to control; format: functional; design: scale not given: the % may be the effect or the level left
Method in brief: (§8)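 Swiss mice (female, 6 weeks) infected i.p. with PbGFP-infected red cells (200 µL, 3000 parasites/µL). Gametocytes monitored 4 days by Giemsa smear and exflagellation. Hybrid given i.p. at 100 mg/kg in DMSO 1.5 h before A. stephensi fed 1 h on mice with 1% gametocytes. Controls were untreated and DMSO-treated mice. Thirty mosquitoes per group dissected after 8 days. Midgut oocysts counted by fluorescence microscopy against control mosquitoes taken as 100%.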

[24] = system: Plasmodium berghei; experiment: as §7, with “in” for “in number of oocysts in”, “infection” for “midgut”; format: functional; design: scale not given: the % may be the effect or the level left; method in brief: as §8
[25] = system: Plasmodium berghei; experiment: Potency index, ratio of primaquine IC50 to compound IC50 for GFP-expressing Plasmodium berghei sporozoites infected in human HepG2 cells; format: functional

SMILES | IC50 [1] [µM] | selectivity ratio [2] | CC50 at 48 h [3] [µM] | IC50 [4] [µM] | CC50 at 48 h [8] [µM] | selectivity ratio [9] | selectivity ratio [10] | IC50 [11] [µM] | IC50 [12] [µM] | Activity [13] [%] | CC50 at 48 h [14] [µM] | IC50 [15] [µM] | selectivity ratio [16] | also measured
Cc1c(C(=O)NCCNc2ccnc3cc(Cl)ccc23)[n+]([O-])c2ccccc2[n+]1[O-] | 1.9 | 30.6 | 58.2 | 0.78 |  |  |  |  |  |  |  |  |  | 
Cc1cc2c(cc1C)[n+]([O-])c(C(=O)NCCNc1ccnc3cc(Cl)ccc13)c(C)[n+]2[O-] | 0.9 | 71.7 | 64.5 | 0.68 |  |  |  |  |  |  |  |  |  | inhibition [5]: inactive; inhibition [6]: inactive; inhibition [7]: inactive
COc1cc(NC(C)CCCNC(=O)c2c(C)[n+]([O-])c3ccc(C)cc3[n+]2[O-])c2ncccc2c1 (centres undefined) | 50.6 | 2.17 | 110 | 44.9 | > 207 | 17.3 | 28.6 | 6.34 | 7.21 | 0.03 | > 207 | 14 | 14.7 | 
COc1cc(NC(C)CCCNC(=O)c2c(C)[n+]([O-])c3cc(C)c(C)cc3[n+]2[O-])c2ncccc2c1 (centres undefined) | 52.9 | > 3.82 | > 202 | 30.8 | > 202 | > 17.8 | 20.2 | 11.3 | 8.11 | 0.06 | > 202 |  |  | 
CCN(CC)CCCC(C)Nc1ccnc2cc(Cl)ccc12 (centres undefined) [CHLOROQUINE] |  |  | 137 |  |  |  |  |  |  |  |  |  |  | 
COc1cc(NC(C)CCCN)c2ncccc2c1 (centres undefined) [PRIMAQUINE] | 1.1 | 109 | 120 | 9.86 |  | 33 | 136 | 3.65 |  |  | 69.8 | 2.13 | 32.8 | Activity [17]: Non-Toxic; Activity [18]: inactive; Activity [19]: Non-Toxic; Time [20]: 24 h; Activity [21]: 100%; Activity [22]: Toxic
COc1ccc2c(c1)[n+]([O-])c(C(=O)NCCNc1ccnc3cc(Cl)ccc13)c(C)[n+]2[O-] | 2.07 | 44.8 | 92.7 | 2.11 |  |  |  |  |  |  |  |  |  | 
Cc1c(C(=O)NCCNc2ccnc3cc(Cl)ccc23)[n+]([O-])c2cc(Cl)ccc2[n+]1[O-] | 0.4 | 54.6 | 21.8 | 0.52 | 61.1 | 2.15 | 9.56 | 10.1 | 6.39 |  | 69.9 | 14.6 | 4.78 | 
COc1cc(NC(C)CCCNC(=O)c2c(C)[n+]([O-])c3ccc(OC)cc3[n+]2[O-])c2ncccc2c1 (centres undefined) | 30.7 | > 6.63 | > 204 | 27 | > 204 | > 14.5 |  | 14.1 |  | 0.02 | > 204 |  |  | inhibition [5]: inactive; inhibition [6]: inactive
COc1cc(NC(C)CCCNC(=O)c2c(C)[n+]([O-])c3ccc(Cl)cc3[n+]2[O-])c2ncccc2c1 (centres undefined) | 36.1 | 3.34 | 155 | 62.6 | > 198 | 136 | 54.5 | 1.14 | 3.64 | 0.01 | > 198 | 5.71 | 34.7 | Activity [23]: 77%; Activity [24]: 23%; Ratio IC50 [25]: 3.2
Cc1ccc2c(c1)[n+]([O-])c(C(=O)NCCNc1ccnc3cc(Cl)ccc13)c(C)[n+]2[O-] | 2.24 | 14 | 31.4 | 0.57 |  |  |  |  |  |  |  |  |  | 

Reference: ChEMBL document CHEMBL4270646, “Novel antimalarial chloroquine- and primaquine-quinoxaline 1,4-di-N-oxide hybrids: Design, synthesis, Plasmodium life cycle stage profile, and preliminary toxicity studies” (Eur J Med Chem, 2018)
